Reference: ChEMBL document CHEMBL2417436, “Synthesis and biological effects of novel 2-amino-3-(4-chlorobenzoyl)-4-substituted thiophenes as allosteric enhancers of the A1 adenosine receptor” (Eur J Med Chem, 2013)

Assays:
[1] = target: T1, Adenosine receptor A1 (Homo sapiens) (UniProt P30542); assay: Displacement of [3H]DPCPX from human adenosine A1 receptor expressed in CHO cells at 10 uM after 120 mins by scintillation counting
T1 sequence (whole entry): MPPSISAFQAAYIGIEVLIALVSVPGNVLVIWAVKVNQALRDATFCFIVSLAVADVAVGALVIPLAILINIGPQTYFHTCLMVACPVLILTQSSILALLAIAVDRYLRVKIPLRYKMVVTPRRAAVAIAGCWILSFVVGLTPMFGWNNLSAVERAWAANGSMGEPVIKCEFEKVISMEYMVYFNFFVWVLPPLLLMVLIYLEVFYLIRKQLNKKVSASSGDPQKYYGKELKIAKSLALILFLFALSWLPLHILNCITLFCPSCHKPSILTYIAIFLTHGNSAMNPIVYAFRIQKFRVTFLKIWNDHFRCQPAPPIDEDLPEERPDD

[2] = target: T2, Adenosine receptor A3 (Homo sapiens) (UniProt P0DMS8); assay: Displacement of [3H]MRE-3008-F20 from human adenosine A3 receptor expressed in CHO cells at 10 uM after 120 mins by scintillation counting
T2 sequence (whole entry): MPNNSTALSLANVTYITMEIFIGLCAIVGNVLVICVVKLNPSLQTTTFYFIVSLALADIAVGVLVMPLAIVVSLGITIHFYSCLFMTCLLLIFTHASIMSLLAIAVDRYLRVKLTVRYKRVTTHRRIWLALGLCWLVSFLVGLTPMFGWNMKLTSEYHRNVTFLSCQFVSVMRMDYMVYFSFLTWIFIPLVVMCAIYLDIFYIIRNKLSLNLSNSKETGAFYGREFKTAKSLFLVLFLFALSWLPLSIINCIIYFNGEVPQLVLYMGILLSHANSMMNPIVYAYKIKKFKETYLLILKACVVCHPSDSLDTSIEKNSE

[3] = target: T1, Adenosine receptor A1 (Homo sapiens); assay: Allosteric enhancement of human adenosine A1 receptor expressed in CHO cells assessed as inhibition of CCPA-induced cAMP production at 100 nM after 10 mins; type: functional, cell-based
In short: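 Intact hA1CHO cells (10⁶/mL) in phosphate buffer with adenosine deaminase 1.0 IU/mL and Ro 20-1724 0.5 mM, preincubated 10 min at 37 °C. Compound 100 nM plus CCPA 1 pM added for 10 min, then forskolin 1 μM for 5 min. Stopped with cold 6% TCA, ether-extracted. cAMP measured by [3H]-cAMP competition with adrenal binding protein (4 °C, 150 min). pmol/10⁶ cells, mean ± SEM of three.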

[4] = target: Adenosine receptor A2a (Homo sapiens) (UniProt P29274); assay: Displacement of [3H]ZM 241385 from human adenosine A2A receptor expressed in CHO cells at 10 uM after 60 mins by scintillation counting; type: cell-based
In short: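 hA2ACHO membranes in 50 mM Tris HCl, 10 mM MgCl2, pH 7.4, 4 °C for 60 min. [3H]ZM 241385 given as 1 nM in methods and 2 nM in table footnote. Compound at 10 μM from 100-fold DMSO stock, 1% DMSO final. Nonspecific binding with 1 μM ZM 241385. Filtration and scintillation counting. Percent inhibition of control specific binding, ±SEM, n=3.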

[5] = target: T1, Adenosine receptor A1 (Homo sapiens); assay: Allosteric enhancement of human adenosine A1 receptor expressed in CHO cells assessed as inhibition of forskolin-induced cAMP production at 10 uM after 10 mins; type: functional, cell-based
In short: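 Whole hA1CHO cells (10⁶/mL) preincubated 10 min at 37 °C in phosphate buffer with adenosine deaminase (1.0 IU/mL) and Ro 20-1724 (0.5 mM). Compound alone at 10 μM for a further 10 min; forskolin 1 μM for 5 min. TCA stop, ether extraction, cAMP by [3H]-cAMP protein-binding competition assay. Expressed as pmol/10⁶ cells; mean ± SEM, three experiments.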

[6] = target: T1, Adenosine receptor A1 (Homo sapiens); assay: Allosteric enhancement of human adenosine A1 receptor expressed in CHO cells assessed as increase of CCPA Ki at 10 uM after 90 mins by [3H]DPCPX radioligand binding assay; type: cell-based
In short: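 hA1CHO membranes (50 mM Tris-HCl, pH 7.4, adenosine deaminase-treated). [3H]DPCPX 1 nM competed by CCPA (0.01 nM–1 μM) with or without test compound at 10 μM. Triplicate, 90 min at 25 °C. Nonspecific binding taken with 1 μM DPCPX. Filtration, then scintillation counting. Ki by Cheng–Prusoff. Shift = Ki(CCPA)/Ki(CCPA+enhancer). Mean ± SEM, n=3.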

[7] = target: T1, Adenosine receptor A1 (Homo sapiens); assay: Allosteric enhancement of human adenosine A1 receptor expressed in CHO cells assessed as increase of [3H]CCPA Bmax at 10 uM after 90 mins; type: cell-based
In short: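 Saturation of [3H]CCPA (0.05–20 nM) on hA1CHO membranes in 50 mM Tris-HCl, pH 7.4, with or without compound at final 10 μM. Triplicate, 25 °C, 90 min. Nonspecific binding defined with 1 μM R-PIA. Filter-bound radioactivity counted. KD and Bmax fitted by weighted nonlinear least squares; Bmax shift versus control. Mean ± SEM, n=3.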

Adenosine receptor A2a (Homo sapiens), sequence (P29274 whole entry): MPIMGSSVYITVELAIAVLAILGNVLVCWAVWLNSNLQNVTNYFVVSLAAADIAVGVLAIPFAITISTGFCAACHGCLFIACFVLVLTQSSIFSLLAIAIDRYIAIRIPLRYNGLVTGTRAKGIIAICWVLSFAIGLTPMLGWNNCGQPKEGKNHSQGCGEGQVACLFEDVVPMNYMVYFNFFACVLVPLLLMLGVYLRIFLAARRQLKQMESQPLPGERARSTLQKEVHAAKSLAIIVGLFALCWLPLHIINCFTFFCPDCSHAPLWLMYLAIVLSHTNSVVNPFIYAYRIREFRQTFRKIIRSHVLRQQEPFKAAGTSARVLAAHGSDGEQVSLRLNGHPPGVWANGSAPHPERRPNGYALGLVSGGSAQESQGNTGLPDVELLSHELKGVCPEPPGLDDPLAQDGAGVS

SMILES	inhibition [1]	inhibition [2]	inhibition [3]	inhibition [4]	inhibition [5]	fold change (FC) [6]	fold change (FC) [7]
Nc1scc(CN2CCN3c4ccccc4CC3C2)c1C(=O)c1ccc(Cl)cc1 (stereo unspecified)	0%	5%	72%	3%	71%	7.6	8.1
COc1ccc2c(c1)cc1n2CCN(Cc2csc(N)c2C(=O)c2ccc(Cl)cc2)C1	1%	6%	41%	0%	43%	3.7	4.8
CCCN(CCC)Cc1c(-c2ccccc2)sc(N)c1C(=O)c1ccc(Cl)cc1	1%	11%	29%	1%	28%	2.5	3.1
Cn1c2c(c3cc(Cl)ccc31)CN(Cc1csc(N)c1C(=O)c1ccc(Cl)cc1)CC2	1%	1%	28%	0%	24%	2.6	2.8
CN(Cc1c(-c2ccccc2)sc(N)c1C(=O)c1ccc(Cl)cc1)C(C)(C)C	5%	10%	13%	1%	10%	1.3	1.3
Nc1scc(CN2CCc3ccccc3C2)c1C(=O)c1ccc(Cl)cc1	0%	1%	43%	3%	41%	4.1	4.6
CCCN(CCC)Cc1csc(N)c1C(=O)c1ccc(Cl)cc1	4%	5%	10%	0%	9%	1.1	1.2
Nc1scc(CN2CCC3(CC2)Oc2cccc(F)c2O3)c1C(=O)c1ccc(Cl)cc1	1%	7%	52%	1%	56%	6.3	6.5
CCN(CC)Cc1c(-c2ccccc2)sc(N)c1C(=O)c1ccc(Cl)cc1	1%	9%	27%	5%	25%	2.4	2.8
Cc1ccc2c(c1)OC1(CCN(Cc3csc(N)c3C(=O)c3ccc(Cl)cc3)CC1)O2	0%	6%	45%	3%	48%	4.2	5.1
C=CCN(CC=C)Cc1c(Br)sc(N)c1C(=O)c1ccc(Cl)cc1	6%	8%	13%	1%	8%	1.2	1.2
Nc1scc(COc2ccc(F)cc2)c1C(=O)c1ccc(Cl)cc1	1%	8%	15%	1%	10%	1.2	1.2
CCCCN(C)Cc1c(-c2ccccc2)sc(N)c1C(=O)c1ccc(Cl)cc1	1%	5%	12%	1%	5%	1.1	1.1
CN(Cc1csc(N)c1C(=O)c1ccc(Cl)cc1)c1ccc(F)cc1	3%	4%	26%	2%	28%	3.4	3.2
Nc1scc(CN2CCn3c(cc4cc(F)ccc43)C2)c1C(=O)c1ccc(Cl)cc1	0%	5%	65%	2%	69%	7.2	8.2
Cc1sc(N)c(C(=O)c2cccc(C(F)(F)F)c2)c1C	0%	–	20%	0%	18%	1.6	1.3
CN(Cc1ccccc1)Cc1csc(N)c1C(=O)c1ccc(Cl)cc1	1%	7%	40%	1%	42%	4	4.4
Nc1scc(CN2CCc3[nH]c4ccccc4c3C2)c1C(=O)c1ccc(Cl)cc1	0%	1%	11%	1%	3%	1	1
CN(Cc1csc(N)c1C(=O)c1ccc(Cl)cc1)c1ccc(Cl)cc1	8%	12%	21%	0%	22%	2.2	2.5
CCN(CC)Cc1csc(N)c1C(=O)c1ccc(Cl)cc1	0%	2%	12%	1%	5%	1	1
Nc1scc(CN2CCn3c(cc4ccccc43)C2)c1C(=O)c1ccc(Cl)cc1	3%	3%	62%	0%	66%	6.6	7.5
CN(C)Cc1c(-c2ccccc2)sc(N)c1C(=O)c1ccc(Cl)cc1	1%	2%	10%	1%	6%	1	1.1
CC(C)(C)c1ccc2c(c1)OC1(CCN(Cc3csc(N)c3C(=O)c3ccc(Cl)cc3)CC1)O2	1%	12%	55%	0%	51%	6	6.3
Nc1scc(CSc2ccccc2)c1C(=O)c1ccc(Cl)cc1	1%	5%	21%	1%	18%	2	2.2
Nc1scc(COc2ccccc2)c1C(=O)c1ccc(Cl)cc1	1%	2%	11%	0%	9%	1.2	1.3
Cn1c2c(c3ccccc31)CN(Cc1csc(N)c1C(=O)c1ccc(Cl)cc1)CC2	2%	2%	27%	1%	28%	2.9	3.1
